Assay results published in ChEMBL document CHEMBL1122519, “Bispyridinamines: a new class of topical antimicrobial agents as inhibitors of dental plaque” (1984).

Legend:
Streptococcus mutans [1] = assay: Compound is evaluated for the effect of saliva upon the antiplaque activity at 0% of saliva and at 0.001 percentage of compound; - = No plaque accumulation; format: functional, organism-based
In short: (§1)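 Hydroxylapatite plates were treated twice daily with 1-min exposures to aqueous compound (0.001–0.1%), air-dried and rinsed. They were then incubated anaerobically at 37 °C with S. mutans in sucrose medium for 48 h. The medium held 0, 5 or 50% pooled, centrifuged, filter-sterilised human saliva. Plaque and plate staining were scored visually after FD&C Red No. 3 dye. Staining was scored on plates run without organism.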

Streptococcus mutans [2] = assay: Compound is evaluated for the effect of saliva upon the antiplaque activity at 0% of saliva and at 0.1 percentage of compound; - = No plaque accumulation; format: functional, organism-based; in short: as §1
Streptococcus mutans [3] = assay: Compound is evaluated for the effect of saliva upon the antiplaque activity at 5% of saliva and at 0.01 percentage of compound; + = Slight plaque accumulation; format: functional, organism-based; in short: as §1
Streptococcus mutans [4] = assay: Compound is evaluated for the effect of saliva upon the antiplaque activity at 50% of saliva and at 0.01 percentage of compound; - = No staining; format: functional, organism-based; in short: as §1
Streptococcus mutans [5] = assay: Compound is evaluated for the effect of saliva upon the antiplaque activity at 5% of saliva and at 0.01 percentage of compound; - = No staining; format: functional, organism-based; in short: as §1
Streptococcus mutans [6] = assay: Compound is evaluated for the effect of saliva upon the antiplaque activity at 0% of saliva and at 0.005 percentage of compound; + = Slight staining; format: functional, organism-based; in short: as §1
Streptococcus mutans [7] = assay: Compound is evaluated for the effect of saliva upon the antiplaque activity at 50% of saliva and at 0.005 percentage of compound; - = No staining; format: functional, organism-based; in short: as §1
Streptococcus mutans [8] = assay: Compound is evaluated for the effect of saliva upon the antiplaque activity at 0% of saliva and at 0.01 percentage of compound; + = Slight staining; format: functional, organism-based; in short: as §1
Streptococcus mutans [9] = assay: Compound is evaluated for the effect of saliva upon the antiplaque activity at 50% of saliva and at 0.1 percentage of compound; + = Slight plaque accumulation; format: functional, organism-based; in short: as §1
Streptococcus mutans [10] = assay: Compound is evaluated for the effect of saliva upon the antiplaque activity at 0% of saliva and at 0.005 percentage of compound; - = No plaque accumulation; format: functional, organism-based; in short: as §1
Streptococcus mutans [11] = assay: Compound is evaluated for the effect of saliva upon the antiplaque activity at 0% of saliva and at 0.1 percentage of compound; - = No staining; format: functional, organism-based; in short: as §1
Streptococcus mutans [12] = assay: Compound is evaluated for the effect of saliva upon the antiplaque activity at 5% of saliva and at 0.005 percentage of compound; + = Slight plaque accumulation; format: functional, organism-based; in short: as §1
Streptococcus mutans [13] = assay: Compound is evaluated for the effect of saliva upon the antiplaque activity at 50% of saliva and at 0.01 percentage of compound; + = Slight plaque accumulation; format: functional, organism-based; in short: as §1
Streptococcus mutans [14] = assay: Compound is evaluated for the inhibition of plaque-forming enzyme of Streptococcus mutans OMZ-61; format: functional
In short: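 S. mutans OMZ-61 was grown anaerobically at 37 °C for 24 h in glucose medium. The cell-free filtrate, adjusted to pH 5.5, served as the dextran/levan sucrase source. Reactions contained 3 μmol 14C-sucrose in citrate phosphate buffer pH 5.5 with 4% EtOH and ran 2 h at 37 °C. MeOH-insoluble polysaccharide was counted by scintillation. Compounds were tested at 50, 160 and 500 μg base/mL, with lower levels if needed, and I50 was read graphically.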

Streptococcus mutans [15] = assay: Compound is evaluated for the effect of saliva upon the antiplaque activity at 50% of saliva and at 0.1 percentage of compound; - = No staining; format: functional, organism-based; in short: as §1
Streptococcus mutans [16] = assay: Compound is evaluated for the effect of saliva upon the staining potential at 0% of saliva and at 0.001 percentage of compound; - = No staining; format: functional, organism-based; in short: as §1
Streptococcus mutans [17] = assay: Compound is evaluated for the effect of saliva upon the antiplaque activity at 0% of saliva and at 0.01 percentage of compound; - = No plaque accumulation; format: functional, organism-based; in short: as §1

CCCCCCCCCCCCCCCC[n+]1ccccc1.[Cl-]
95 (ug of base) ml-1: I50 (Streptococcus mutans [14])
inactive: Plaque accum (Streptococcus mutans [1]) No plaque accumulation | Plaque accum (Streptococcus mutans [2]) No plaque accumulation | Plaque accum (Streptococcus mutans [3]) No plaque accumulation | Staining potential (Streptococcus mutans [4]) No staining | Staining potential (Streptococcus mutans [5]) No staining | Staining potential (Streptococcus mutans [6]) No staining | Staining potential (Streptococcus mutans [7]) No staining | Staining potential (Streptococcus mutans [8]) No staining | Plaque accum (Streptococcus mutans [9]) No plaque accumulation | Plaque accum (Streptococcus mutans [10]) No plaque accumulation | Staining potential (Streptococcus mutans [11]) No staining | Plaque accum (Streptococcus mutans [12]) No plaque accumulation | Plaque accum (Streptococcus mutans [13]) No plaque accumulation | Staining potential (Streptococcus mutans [15]) No staining | Staining potential (Streptococcus mutans [16]) No staining | Plaque accum (Streptococcus mutans [17]) No plaque accumulation
